In ChEMBL document CHEMBL1255444, “In vitro antibacterial activities of JNJ-Q2, a new broad-spectrum fluoroquinolone” (Antimicrob Agents Chemother, 2010):
Converted amounts (≈) assume the structure as drawn.

Key:
Haemophilus influenzae = assay: Antibacterial activity against Haemophilus influenzae by broth microdilution method; assay type: functional
Summary of the method: (§1)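 MICs by CLSI M07-A7 broth microdilution in cation-adjusted Mueller-Hinton medium. For S. pneumoniae the medium was supplemented with 5% lysed horse blood. CLSI quality control strains were run alongside as appropriate.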

Streptococcus pneumoniae [1] = assay: Antibacterial activity against Streptococcus pneumoniae isolate OC7348 assessed as log reduction in bacterial growth at 2 times MIC measured at 6 hrs by time-kill assay; assay type: functional
Summary of the method: (§2)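 Drug was diluted from 50× stocks made in water or acidified water. Samples were taken at 6 and 24 h and serially diluted onto TSA-5% sheep blood plates. Plates were incubated 20–24 h at 37°C in 5% CO2 before counting CFU. Log10 titer change is given relative to the starting inoculum.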

Streptococcus pneumoniae [2] = assay: Antibacterial activity against Streptococcus pneumoniae isolate OC6610 assessed as log reduction in bacterial growth at 4 times MIC measured at 24 hrs by time-kill assay; assay type: functional; summary of the method: as §2
Staphylococcus aureus [3] = assay: Antibacterial activity against methicillin-resistant Staphylococcus aureus isolate OC17042 harboring gyrA S84L/G106D, parC S80F and parE D732N mutant gene assessed as log reduction in bacterial growth at 4 times MIC measured at 24 hrs by time-kill assay; assay type: functional
Summary of the method: (§3)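 Overnight MRSA cultures were diluted into fresh cation-adjusted Mueller-Hinton broth to about 5 × 10^6 CFU/ml. […] Samples were plated serially diluted on trypticase soy agar, and CFU were counted after 20-24 h at 37°C. Value is the log10 decrease at 24 h from the starting inoculum; detection limit 100 CFU.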

Staphylococcus aureus [4] = assay: Antibacterial activity against methicillin-resistant Staphylococcus aureus isolate OC11521 harboring gyrA S84L/S85P, parC E84G mutant gene assessed as log reduction in bacterial growth at 4 times MIC measured at 24 hrs by time-kill assay; assay type: functional; summary of the method: as §3
Staphylococcus aureus [5] = assay: Antibacterial activity against methicillin-resistant Staphylococcus aureus isolate OC12501 by broth microdilution method; assay type: functional
Summary of the method: (§4)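 CLSI M07-A7 broth microdilution MIC. Medium was cation-adjusted Mueller-Hinton broth. For S. pneumoniae it was Mueller-Hinton supplemented with 5% lysed horse blood. CLSI quality-control strains were included as appropriate.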

Streptococcus pneumoniae [6] = assay: Antibacterial activity against Streptococcus pneumoniae isolate OC6608 assessed as log reduction in bacterial growth at 4 times MIC measured at 24 hrs by time-kill assay; assay type: functional; summary of the method: as §2
Streptococcus pneumoniae [7] = assay: Antibacterial activity against Streptococcus pneumoniae isolate OC7189 assessed as log reduction in bacterial growth at 4 times MIC measured at 24 hrs by time-kill assay; assay type: functional; summary of the method: as §2
Klebsiella aerogenes = assay: Antibacterial activity against Enterobacter aerogenes by broth microdilution method; assay type: functional; summary of the method: as §1
Staphylococcus aureus [8] = assay: Antibacterial activity against methicillin-resistant Staphylococcus aureus isolate OC11223 assessed as log reduction in bacterial growth at 2 times MIC measured at 24 hrs by time-kill assay; assay type: functional; summary of the method: as §3
Streptococcus pneumoniae [9] = assay: Antibacterial activity against Streptococcus pneumoniae isolate OC6790 assessed as log reduction in bacterial growth at 4 times MIC measured at 24 hrs by time-kill assay; assay type: functional; summary of the method: as §2
Streptococcus pneumoniae [10] = assay: Antibacterial activity against Streptococcus pneumoniae isolate OC7376 assessed as log reduction in bacterial growth at 2 times MIC measured at 6 hrs by time-kill assay; assay type: functional; summary of the method: as §2
Staphylococcus aureus [11] = assay: Antibacterial activity against methicillin-resistant Staphylococcus aureus isolate OC8525 harboring wild type quinolone resistance-determining region assessed as log reduction in bacterial growth at 2 times MIC measured at 24 hrs by time-kill assay; assay type: functional; summary of the method: as §3
Streptococcus pneumoniae [12] = assay: Antibacterial activity against Streptococcus pneumoniae R6 by agar dilution method; assay type: functional
Summary of the method: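 MICs for the resistance-selection studies were determined by CLSI agar dilution on Mueller-Hinton medium. For S. pneumoniae the medium was supplemented with 5% lysed horse blood. For MRSA fluctuation-assay strains an arithmetic agar dilution scheme was used for a more precise MIC.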

Staphylococcus aureus [13] = assay: Antibacterial activity against methicillin-resistant Staphylococcus aureus isolate OC11696 assessed as log reduction in bacterial growth at 2 times MIC measured at 24 hrs by time-kill assay; assay type: functional; summary of the method: as §3
Streptococcus pneumoniae [14] = assay: Antibacterial activity against Streptococcus pneumoniae isolate OC6610 assessed as log reduction in bacterial growth at 4 times MIC measured at 6 hrs by time-kill assay; assay type: functional; summary of the method: as §2
[15] = Distribution coefficient, log D of the compound; assay type: physicochemical; details: octanol/water
Staphylococcus aureus [16] = assay: Antibacterial activity against methicillin-resistant Staphylococcus aureus isolate OC8532 harboring wild type quinolone resistance-determining region by agar dilution method; assay type: functional
Summary of the method: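 CLSI agar dilution MIC on cation-adjusted Mueller-Hinton medium. These were the MIC values used for the resistance studies, and CLSI quality-control strains were included as appropriate.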

Streptococcus pneumoniae [17] = assay: Antibacterial activity against Streptococcus pneumoniae isolate OC6790 assessed as log reduction in bacterial growth at 2 times MIC measured at 24 hrs by time-kill assay; assay type: functional; summary of the method: as §2
Streptococcus pneumoniae [18] = assay: Antibacterial activity against Streptococcus pneumoniae isolate OC5462 assessed as log reduction in bacterial growth at 2 times MIC measured at 6 hrs by time-kill assay; assay type: functional; summary of the method: as §2
[19] = Aqueous solubility of the compound; assay type: physicochemical
Staphylococcus aureus [20] = assay: Antibacterial activity against methicillin-resistant Staphylococcus aureus isolate OC17042 harboring gyrA S84L/G106D, parC S80F and parE D732N mutant gene by broth microdilution method; assay type: functional; summary of the method: as §4
Staphylococcus aureus [21] = assay: Antibacterial activity against methicillin-resistant Staphylococcus aureus isolate OC11521 harboring gyrA S84L/S85P, parC E84G mutant gene assessed as log reduction in bacterial growth at 2 times MIC measured at 24 hrs by time-kill assay; assay type: functional; summary of the method: as §3
Streptococcus pneumoniae [22] = assay: Antibacterial activity against Streptococcus pneumoniae ATCC 49619 by broth microdilution method; assay type: functional; summary of the method: as §1
Streptococcus pneumoniae [23] = assay: Antibacterial activity against Streptococcus pneumoniae isolate OC7189 by broth microdilution method; assay type: functional; summary of the method: as §4
[24] = Antibacterial activity against Streptococcus sp. group C by broth microdilution method; assay type: functional
Summary of the method: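 MICs by broth microdilution following CLSI M07-A7 in cation-adjusted Mueller-Hinton medium, using isolates from the J&JPRD culture collection. CLSI quality control strains were included as appropriate.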

Streptococcus pneumoniae [25] = assay: Antibacterial activity against Streptococcus pneumoniae isolate OC7376 assessed as log reduction in bacterial growth at 4 times MIC measured at 24 hrs by time-kill assay; assay type: functional; summary of the method: as §2
Streptococcus pneumoniae [26] = assay: Antibacterial activity against Streptococcus pneumoniae isolate OC6585 assessed as log reduction in bacterial growth at 2 times MIC measured at 24 hrs by time-kill assay; assay type: functional; summary of the method: as §2
Staphylococcus aureus [27] = assay: Antibacterial activity against methicillin-resistant Staphylococcus aureus isolate OC8525 harboring wild type quinolone resistance-determining region assessed as log reduction in bacterial growth at 4 times MIC measured at 24 hrs by time-kill assay; assay type: functional
Summary of the method: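 Time-kill in cation-adjusted Mueller-Hinton broth. […] Samples were taken up to 24 h, serially diluted onto TSA and counted after 20–24 h at 37°C. Result is log10 decrease at 24 h from the starting inoculum; detection limit 100 CFU.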

Streptococcus pneumoniae [28] = assay: Antibacterial activity against Streptococcus pneumoniae isolate OC7376 by broth microdilution method; assay type: functional; summary of the method: as §4
Streptococcus pneumoniae [29] = assay: Antibacterial activity against Streptococcus pneumoniae isolate OC7376 assessed as log reduction in bacterial growth at 2 times MIC measured at 24 hrs by time-kill assay; assay type: functional; summary of the method: as §2
Staphylococcus aureus [30] = assay: Antibacterial activity against methicillin-resistant Staphylococcus aureus isolate OC11696 by broth microdilution method; assay type: functional; summary of the method: as §4

COc1c(N2CCC/C(=C(\F)CN)C2)c(F)cc2c(=O)c(C(=O)O)cn(C3CC3)c12 [ACORAFLOXACIN]
MIC (Haemophilus influenzae): 0.008 µg/mL (≈ 0.0191 µM)
MIC50 (Haemophilus influenzae): 0.008 µg/mL (≈ 0.0191 µM)
MIC90 (Haemophilus influenzae): 0.015 µg/mL (≈ 0.0358 µM)
deltalog10CFU/ml (Streptococcus pneumoniae [1]): 3.8
deltalog10CFU/ml (Streptococcus pneumoniae [2]): 6.9
deltalog10CFU/ml (Staphylococcus aureus [3]): 3.5
deltalog10CFU/ml (Staphylococcus aureus [4]): 2.3
MIC (Staphylococcus aureus [5]): 0.06 µg/mL (≈ 0.143 µM)
deltalog10CFU/ml (Streptococcus pneumoniae [6]): 7.1
deltalog10CFU/ml (Streptococcus pneumoniae [7]): 7.2
MIC50 (Klebsiella aerogenes): 0.12 µg/mL (≈ 0.286 µM)
MIC90 (Klebsiella aerogenes): 0.25 µg/mL (≈ 0.596 µM)
deltalog10CFU/ml (Staphylococcus aureus [8]): 2.5
deltalog10CFU/ml (Streptococcus pneumoniae [9]): 6.8
deltalog10CFU/ml (Streptococcus pneumoniae [10]): 4.4
deltalog10CFU/ml (Staphylococcus aureus [11]): 5.1
MIC (Streptococcus pneumoniae [12]): 0.015 µg/mL (≈ 0.0358 µM)
deltalog10CFU/ml (Staphylococcus aureus [13]): 6.5
deltalog10CFU/ml (Streptococcus pneumoniae [14]): 3.5
logD [15]: 0.37
MIC (Staphylococcus aureus [16]): 0.008 µg/mL (≈ 0.0191 µM)
deltalog10CFU/ml (Streptococcus pneumoniae [17]): 7.2
deltalog10CFU/ml (Streptococcus pneumoniae [18]): 3.2
solubility [19]: 4520 µg/mL (≈ 10800 µM)
MIC (Staphylococcus aureus [20]): 0.5 µg/mL (≈ 1.19 µM)
deltalog10CFU/ml (Staphylococcus aureus [21]): 2.3
MIC50 (Streptococcus pneumoniae [22]): 0.015 µg/mL (≈ 0.0358 µM)
MIC90 (Streptococcus pneumoniae [22]): 0.12 µg/mL (≈ 0.286 µM)
MIC (Streptococcus pneumoniae [23]): 0.015 µg/mL (≈ 0.0358 µM)
MIC50 [24]: 0.008 µg/mL (≈ 0.0191 µM)
MIC90 [24]: 0.015 µg/mL (≈ 0.0358 µM)
deltalog10CFU/ml (Streptococcus pneumoniae [25]): 6.3
deltalog10CFU/ml (Streptococcus pneumoniae [26]): 6.6
deltalog10CFU/ml (Staphylococcus aureus [27]): 5
MIC (Streptococcus pneumoniae [28]): 0.12 µg/mL (≈ 0.286 µM)
deltalog10CFU/ml (Streptococcus pneumoniae [29]): 6.8
MIC (Staphylococcus aureus [30]): 0.06 µg/mL (≈ 0.143 µM)
